Measurements reported in ChEMBL document CHEMBL2016522, “Discovery and Hit-to-Lead Optimization of Non-ATP Competitive MK2 (MAPKAPK2) Inhibitors” (ACS Med Chem Lett, 2011).

What was measured:
[1] = molecular target: T1, MAP kinase-activated protein kinase 2 (Homo sapiens, UniProt P49137); experiment: Inhibition of MK2 using Acam peptide as substrate incubated for 30 mins prior to substrate addition measured after 10 mins using 100 uM ATP by DELFIA assay
[2] = molecular target: T1, MAP kinase-activated protein kinase 2; experiment: Inhibition of MK2-mediated HSP27 phosphorylation in IL-1beta stimulated human SW1353 cells incubated for 30 mins prior to IL-1beta-stimulation measured after 27 mins by ELISA; assay type: cell-based
[3] = Cytotoxicity against human SW1353 cells after 30 mins by ATP-dependent luciferase luminescence assay; assay type: cell-based
[4] = molecular target: T2, Cytochrome P450 2C9 (Homo sapiens, UniProt P11712); experiment: Inhibition of CYP2C9 in human liver microsomes co-incubated with tolbutamide; assay type: ADME, Microsome
T2 sequence (P11712 whole entry): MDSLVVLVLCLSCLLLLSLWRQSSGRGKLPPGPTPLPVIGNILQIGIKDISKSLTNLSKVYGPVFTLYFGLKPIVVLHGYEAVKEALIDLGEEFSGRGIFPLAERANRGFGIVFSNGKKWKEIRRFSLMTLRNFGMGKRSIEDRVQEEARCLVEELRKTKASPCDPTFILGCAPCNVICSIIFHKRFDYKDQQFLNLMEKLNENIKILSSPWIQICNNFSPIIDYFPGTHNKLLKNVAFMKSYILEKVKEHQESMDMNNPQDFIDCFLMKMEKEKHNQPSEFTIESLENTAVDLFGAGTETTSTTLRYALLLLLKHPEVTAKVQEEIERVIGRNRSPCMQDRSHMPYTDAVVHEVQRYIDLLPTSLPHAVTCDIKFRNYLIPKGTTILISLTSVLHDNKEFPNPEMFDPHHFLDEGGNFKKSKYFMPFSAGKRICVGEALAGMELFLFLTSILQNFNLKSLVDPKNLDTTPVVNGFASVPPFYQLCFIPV
In short: (§1)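 Tested against a panel of cytochrome P450 enzymes at compound concentrations up to 30 μM.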

[5] = molecular target: T3, Cytochrome P450 2D6 (Homo sapiens, UniProt P10635); experiment: Inhibition of CYP2D6 in human liver microsomes using dextromethorphan as substrate incubated for 30 mins prior to substrate addition; assay type: ADME, Microsome; in short: as §1
T3 sequence (P10635 whole entry): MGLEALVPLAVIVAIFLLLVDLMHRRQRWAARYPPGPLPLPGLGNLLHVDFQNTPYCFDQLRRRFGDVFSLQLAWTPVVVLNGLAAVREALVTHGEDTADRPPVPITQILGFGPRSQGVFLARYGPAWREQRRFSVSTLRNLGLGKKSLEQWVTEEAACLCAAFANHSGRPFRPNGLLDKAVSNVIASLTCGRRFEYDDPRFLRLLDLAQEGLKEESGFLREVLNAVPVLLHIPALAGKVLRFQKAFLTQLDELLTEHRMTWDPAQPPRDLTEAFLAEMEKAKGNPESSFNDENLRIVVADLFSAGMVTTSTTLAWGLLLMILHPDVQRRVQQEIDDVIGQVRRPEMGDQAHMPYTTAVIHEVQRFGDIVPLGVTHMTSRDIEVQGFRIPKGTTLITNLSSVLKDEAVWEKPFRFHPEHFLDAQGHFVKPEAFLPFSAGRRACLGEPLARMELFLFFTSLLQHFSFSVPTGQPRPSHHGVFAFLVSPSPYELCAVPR

[6] = molecular target: T4, Cytochrome P450 3A4 (Homo sapiens, UniProt P08684); experiment: Inhibition of CYP3A4 in human liver microsomes co-incubated with testosterone; assay type: ADME, Microsome; in short: as §1
T4 sequence (P08684 whole entry): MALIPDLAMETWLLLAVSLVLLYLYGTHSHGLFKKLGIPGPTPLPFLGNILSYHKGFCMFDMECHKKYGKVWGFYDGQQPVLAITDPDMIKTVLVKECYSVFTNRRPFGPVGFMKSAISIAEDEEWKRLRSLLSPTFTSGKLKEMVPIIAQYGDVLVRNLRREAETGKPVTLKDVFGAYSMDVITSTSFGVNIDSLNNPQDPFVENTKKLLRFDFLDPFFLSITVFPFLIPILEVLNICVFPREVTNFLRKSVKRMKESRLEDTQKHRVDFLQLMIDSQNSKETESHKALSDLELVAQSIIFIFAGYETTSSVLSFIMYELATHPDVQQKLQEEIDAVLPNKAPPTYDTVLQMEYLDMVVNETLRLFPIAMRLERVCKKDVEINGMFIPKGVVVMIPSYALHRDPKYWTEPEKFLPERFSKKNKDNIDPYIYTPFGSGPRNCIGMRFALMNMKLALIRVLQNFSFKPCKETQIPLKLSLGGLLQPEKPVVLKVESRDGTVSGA

[7] = system: SW1353; experiment: Inhibition of IL1beta-stimulated MMP13 secretion in human SW1353 cells incubated for 30 mins prior to IL1beta-stimulation measured after 24 hrs by ELISA; assay type: functional, cell-based
In short: (§2)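 Cells are treated with a range of compound concentrations, then stimulated with IL1-β, and secreted MMP-13 is measured. Two cell systems are used: the SW1353 line and human primary chondrocytes derived from osteoarthritis tissue. Each data point is the average, with standard error, of duplicate samples.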

[8] = system: THP-1; experiment: Antiinflammatory activity in human THP1 cells assessed as inhibition of LPS-induced IL6 production incubated for 30 mins prior to LPS-challenge measured after 18 hrs by immunoabsorbent-based electrochemical luminescence assay; assay type: functional, cell-based
In short: (§3)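 Human THP1 acute monocytic leukemia cells are treated with a range of compound concentrations and stimulated with LPS. Secreted TNFα or IL6 is then measured. Each data point is the average, with standard error, of duplicate samples.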

[9] = (§4) Inhibition of IL1beta-stimulated MMP13 secretion in human primary chondrocytes incubated for 30 mins prior to IL1beta-stimulation measured after 24 hrs by ELISA; assay type: functional, cell-based; in short: as §2
[10] = molecular target: T2, Cytochrome P450 2C9; experiment: Inhibition of CYP2C9 in human liver microsomes using tolbutamide as substrate incubated for 30 mins prior to substrate addition; assay type: ADME, Microsome; in short: as §1
[11] = system: THP-1; experiment: Antiinflammatory activity in human THP1 cells assessed as inhibition of LPS-induced TNFalpha production incubated for 30 mins prior to LPS-challenge measured after 3 hrs by ELISA; assay type: functional, cell-based; in short: as §3
[12] = molecular target: T3, Cytochrome P450 2D6; experiment: Inhibition of CYP2D6 in human liver microsomes co-incubated with dextromethorphan; assay type: ADME, Microsome; in short: as §1
[13] = molecular target: T4, Cytochrome P450 3A4; experiment: Inhibition of CYP3A4 in human liver microsomes using testosterone as substrate incubated for 30 mins prior to substrate addition; assay type: ADME, Microsome; in short: as §1
[14] = AUC (0 to 6 hrs) in rat at 10 mg/kg, po; assay type: ADME, organism-based; parameters: time < 6 hr, dose 10 mg/kg, route oral; settings: plasma
In short: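 Single oral dose of 10 mg/kg in rats. Plasma exposure is reported as AUC in nM h.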

[15] = molecular target: Casein kinase I isoform gamma-3 (Homo sapiens) (UniProt Q9Y6M4); experiment: Inhibition of human CK1gamma3 at 10 uM
[16] = species on record: Homo sapiens; experiment: as §4; assay type: functional, cell-based; in short: as §2
[17] = molecular target: Rho-associated protein kinase 2 (Homo sapiens, UniProt O75116); experiment: Inhibition of human ROCK2
[18] = molecular target: T1, MAP kinase-activated protein kinase 2; experiment: Inhibition of MK2 using Acam peptide as substrate incubated for 30 mins prior to substrate addition measured after 10 mins using 2 uM ATP by DELFIA assay
[19] = molecular target: Testis-specific serine/threonine-protein kinase 2 (Homo sapiens, UniProt Q96PF2); experiment: Inhibition of human TSSK2
Sequence of Testis-specific serine/threonine-protein kinase 2 (Q96PF2 whole entry, canonical isoform): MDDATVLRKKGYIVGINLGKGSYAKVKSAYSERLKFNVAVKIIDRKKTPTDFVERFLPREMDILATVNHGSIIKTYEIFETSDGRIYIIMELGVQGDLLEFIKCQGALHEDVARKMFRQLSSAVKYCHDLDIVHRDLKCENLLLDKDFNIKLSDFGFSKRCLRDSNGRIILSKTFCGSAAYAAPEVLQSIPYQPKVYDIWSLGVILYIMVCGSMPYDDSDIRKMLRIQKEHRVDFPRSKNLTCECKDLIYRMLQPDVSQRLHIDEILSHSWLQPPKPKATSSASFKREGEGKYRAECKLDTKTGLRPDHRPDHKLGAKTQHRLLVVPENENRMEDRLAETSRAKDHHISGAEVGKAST

[20] = molecular target: Casein kinase I isoform delta (Homo sapiens, UniProt P48730); experiment: Inhibition of human CSNK1D
[21] = molecular target: Serine/threonine-protein kinase Chk1 (Homo sapiens, UniProt O14757); experiment: Inhibition of human CHK1
Sequence of Serine/threonine-protein kinase Chk1 (O14757 whole entry): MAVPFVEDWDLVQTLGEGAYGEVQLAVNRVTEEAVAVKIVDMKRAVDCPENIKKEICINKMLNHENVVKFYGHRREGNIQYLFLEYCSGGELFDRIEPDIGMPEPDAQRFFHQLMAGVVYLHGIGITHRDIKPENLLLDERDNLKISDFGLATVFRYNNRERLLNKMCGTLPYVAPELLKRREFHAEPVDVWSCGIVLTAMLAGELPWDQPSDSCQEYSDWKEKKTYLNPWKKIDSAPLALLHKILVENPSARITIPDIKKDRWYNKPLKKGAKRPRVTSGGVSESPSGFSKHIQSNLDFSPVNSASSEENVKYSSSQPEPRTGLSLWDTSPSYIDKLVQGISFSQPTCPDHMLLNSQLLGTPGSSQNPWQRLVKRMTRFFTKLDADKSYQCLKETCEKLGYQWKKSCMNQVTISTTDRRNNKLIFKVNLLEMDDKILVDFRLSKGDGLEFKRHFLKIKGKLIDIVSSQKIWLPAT

[22] = molecular target: Serine/threonine-protein kinase 3 (Homo sapiens, UniProt Q13188); experiment: Inhibition of human MST2
[23] = Solubility of the compound; assay type: physicochemical
[24] = molecular target: Tyrosine-protein kinase Lck (Homo sapiens, UniProt P06239); experiment: Inhibition of human LCK
[25] = molecular target: Interleukin-1 receptor-associated kinase 4 (Homo sapiens, UniProt Q9NWZ3); experiment: Inhibition of human IRAK4
[26] = molecular target: Inhibitor of nuclear factor kappa-B kinase subunit beta (Homo sapiens, UniProt O14920); experiment: Inhibition of human IKKB
Sequence of Inhibitor of nuclear factor kappa-B kinase subunit beta (O14920 whole entry): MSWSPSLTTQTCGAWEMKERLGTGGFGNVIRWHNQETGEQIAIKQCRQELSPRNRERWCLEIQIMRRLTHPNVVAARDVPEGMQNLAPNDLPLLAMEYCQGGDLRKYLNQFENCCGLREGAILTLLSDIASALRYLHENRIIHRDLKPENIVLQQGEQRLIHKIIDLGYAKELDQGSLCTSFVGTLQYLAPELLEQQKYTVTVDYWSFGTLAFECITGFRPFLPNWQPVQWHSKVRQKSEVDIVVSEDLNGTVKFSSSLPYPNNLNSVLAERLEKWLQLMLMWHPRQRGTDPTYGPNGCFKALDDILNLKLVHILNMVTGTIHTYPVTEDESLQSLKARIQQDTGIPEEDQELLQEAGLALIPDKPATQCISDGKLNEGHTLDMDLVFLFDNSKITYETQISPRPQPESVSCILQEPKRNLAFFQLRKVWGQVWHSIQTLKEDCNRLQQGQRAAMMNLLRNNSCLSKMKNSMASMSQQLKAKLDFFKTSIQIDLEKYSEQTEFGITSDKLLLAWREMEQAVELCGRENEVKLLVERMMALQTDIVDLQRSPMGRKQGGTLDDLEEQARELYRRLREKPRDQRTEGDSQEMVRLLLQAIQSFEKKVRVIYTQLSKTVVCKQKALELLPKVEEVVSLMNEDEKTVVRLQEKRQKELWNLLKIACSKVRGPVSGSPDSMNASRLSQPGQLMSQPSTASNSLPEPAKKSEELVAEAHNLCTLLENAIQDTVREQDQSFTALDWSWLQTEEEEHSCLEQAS

[27] = molecular target: Insulin-like growth factor 1 receptor (Homo sapiens, UniProt P08069); experiment: Inhibition of human IGF1R
[28] = molecular target: RAC-alpha serine/threonine-protein kinase (Homo sapiens, UniProt P31749); experiment: Inhibition of human AKT1
[29] = molecular target: Calcium/calmodulin-dependent protein kinase type IV (Homo sapiens, UniProt Q16566); experiment: Inhibition of human CAMK4
[30] = molecular target: Hepatocyte growth factor receptor (Homo sapiens, UniProt P08581); experiment: Inhibition of human MET
Sequence of Hepatocyte growth factor receptor (P08581 whole entry): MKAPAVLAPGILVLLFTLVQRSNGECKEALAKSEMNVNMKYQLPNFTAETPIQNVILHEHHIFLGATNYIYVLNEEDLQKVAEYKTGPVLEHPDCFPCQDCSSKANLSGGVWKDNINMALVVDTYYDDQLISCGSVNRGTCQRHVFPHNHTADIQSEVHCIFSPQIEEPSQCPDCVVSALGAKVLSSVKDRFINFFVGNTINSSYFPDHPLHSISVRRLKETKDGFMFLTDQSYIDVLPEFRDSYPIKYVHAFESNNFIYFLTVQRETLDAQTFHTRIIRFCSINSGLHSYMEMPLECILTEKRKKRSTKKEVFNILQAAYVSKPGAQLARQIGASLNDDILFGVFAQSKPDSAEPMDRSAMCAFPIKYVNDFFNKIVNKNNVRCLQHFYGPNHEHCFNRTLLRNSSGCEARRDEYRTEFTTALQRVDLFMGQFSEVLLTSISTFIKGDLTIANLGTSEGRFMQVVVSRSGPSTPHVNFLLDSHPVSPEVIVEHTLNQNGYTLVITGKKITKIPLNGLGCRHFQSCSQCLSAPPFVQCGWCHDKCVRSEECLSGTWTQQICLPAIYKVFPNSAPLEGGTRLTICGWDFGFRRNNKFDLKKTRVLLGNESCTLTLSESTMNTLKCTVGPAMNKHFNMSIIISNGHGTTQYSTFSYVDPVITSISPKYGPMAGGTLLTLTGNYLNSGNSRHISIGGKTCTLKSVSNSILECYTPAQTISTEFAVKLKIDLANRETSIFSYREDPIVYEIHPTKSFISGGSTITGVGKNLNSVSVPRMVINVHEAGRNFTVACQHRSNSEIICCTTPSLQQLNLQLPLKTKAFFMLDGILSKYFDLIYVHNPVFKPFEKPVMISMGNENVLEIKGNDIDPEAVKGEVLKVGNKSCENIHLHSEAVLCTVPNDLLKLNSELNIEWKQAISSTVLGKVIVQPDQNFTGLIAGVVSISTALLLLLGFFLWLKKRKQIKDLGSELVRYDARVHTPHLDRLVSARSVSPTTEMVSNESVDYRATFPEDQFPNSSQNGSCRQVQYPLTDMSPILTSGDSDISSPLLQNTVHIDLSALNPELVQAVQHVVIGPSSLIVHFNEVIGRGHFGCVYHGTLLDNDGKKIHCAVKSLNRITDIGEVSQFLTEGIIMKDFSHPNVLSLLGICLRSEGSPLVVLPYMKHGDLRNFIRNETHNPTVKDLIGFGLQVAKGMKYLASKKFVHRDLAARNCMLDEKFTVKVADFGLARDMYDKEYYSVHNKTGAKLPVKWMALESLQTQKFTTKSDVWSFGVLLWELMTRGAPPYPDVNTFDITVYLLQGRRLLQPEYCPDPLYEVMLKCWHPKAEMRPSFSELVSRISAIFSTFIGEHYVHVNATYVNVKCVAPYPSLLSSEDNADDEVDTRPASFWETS

T1 sequence (P49137 whole entry): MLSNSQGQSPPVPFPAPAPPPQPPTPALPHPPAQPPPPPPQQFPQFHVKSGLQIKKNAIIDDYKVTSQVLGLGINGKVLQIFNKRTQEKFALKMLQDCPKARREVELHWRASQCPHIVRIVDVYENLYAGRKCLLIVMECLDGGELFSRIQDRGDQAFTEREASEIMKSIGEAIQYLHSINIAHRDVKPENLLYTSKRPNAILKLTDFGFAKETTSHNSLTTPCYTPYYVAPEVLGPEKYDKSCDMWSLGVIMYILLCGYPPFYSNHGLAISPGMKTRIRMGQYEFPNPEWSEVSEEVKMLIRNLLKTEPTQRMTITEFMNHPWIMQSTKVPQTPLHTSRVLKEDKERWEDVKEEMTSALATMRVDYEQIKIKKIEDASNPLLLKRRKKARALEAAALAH

Row | SMILES | IC50 [1] [µM] | EC50 [2] [µM] | CC50 at 0.5 h [3] [µM] | further results
1 | O=C(Nc1ccc(N2CCNCC2)cc1)c1ccc(-c2ccccc2Cl)o1 | 8 | > 8 | 15 | 
2 | CN(C(=O)c1ccc(-c2ccc(Cl)cc2)o1)c1ccc(N2CCNCC2)cc1 |  |  | > 20 | 
3 | O=C(Nc1ccc(N2CCNCC2)cc1)c1ccc(-c2ccc(Cl)cc2Cl)o1 | 7.6 | 1.6 | 8.1 | 
4 | CCCCN(C(=O)c1ccc(-c2ccc(Cl)cc2)o1)c1ccc(N2CCNCC2)cc1 |  |  | 19 | 
5 | COc1ccc(-c2ccc(C(=O)Nc3ccc(N4CCNCC4)cc3)o2)cc1 | 22 | 8 |  | 
6 | O=C(c1ccc(-c2ccc(Cl)cc2)o1)N(Cc1ccccn1)c1ccc(N2CCNCC2)cc1 [listing 1 of 2 here] |  |  | > 20 | IC50 [4]: > 20 µM; IC50 [5]: > 20 µM; IC50 [6]: > 20 µM; IC50 [7]: 5.7 µM; IC50 [8]: 5.2 µM; IC50 [9]: 2.2 µM; IC50 [10]: > 30 µM; IC50 [11]: 4.4 µM; IC50 [12]: > 20 µM; IC50 [13]: > 20 µM
7 | O=C(Nc1ccc(N2CCC(O)CC2)cc1)c1ccc(-c2ccc(Cl)cc2)o1 | > 20 |  |  | 
8 | O=C(c1ccc(-c2ccc(Cl)cc2)o1)N(Cc1ccncc1)c1ccc(N2CCNCC2)cc1 |  |  | > 8 | 
9 | O=C(Nc1ccc(N2CCNCC2)cc1)c1ccc(-c2cccc(Cl)c2)o1 | > 20 | > 5 | 13 | 
10 | Cc1cc(Cl)ccc1-c1ccc(C(=O)Nc2ccc(N3CCNCC3)cc2)o1 | 5.9 | 1.4 | 8.8 | 
11 | CCN(C(=O)c1ccc(-c2ccc(Cl)cc2)o1)c1ccc(N2CCNCC2)cc1 |  |  | > 8 | 
12 | CC(C)N(C(=O)c1ccc(-c2ccc(Cl)cc2)o1)c1ccc(N2CCNCC2)cc1 | 1.2 | 2.7 | > 20 | 
13 | O=C(Nc1ccc(N2CCNCC2)cc1)c1ccc(-c2ccc(Cl)s2)o1 | 6.9 | > 8 | > 20 | 
14 | Cl.O=C(c1ccc(-c2ccc(Cl)cc2)o1)N(Cc1ccccn1)c1ccc(N2CCNCC2)cc1 |  |  |  | AUC(0-t) at 6 h [14]: 2.3 µM·h
15 | O=C(Nc1ccc(N2CCNCC2=O)cc1)c1ccc(-c2ccc(Cl)cc2)o1 | 15 |  |  | 
16 | CCCN(C(=O)c1ccc(-c2ccc(Cl)cc2)o1)c1ccc(N2CCNCC2)cc1 |  |  | > 20 | 
17 | Cn1ccnc1CN(C(=O)c1ccc(-c2ccc(Cl)cc2)o1)c1ccc(N2CCNCC2)cc1 |  |  | > 20 | 
18 | O=C(Nc1ccc(N2CCNCC2)cc1)c1cc(-c2ccc(Cl)cc2)on1 | 7.5 | 1.9 | 1 | 
19 | CN1CCN(c2ccc(NC(=O)c3ccc(-c4ccc(Cl)cc4)o3)cc2)CC1 | 6 | 20 |  | 
20 | O=C(c1ccc(-c2ccc(Cl)cc2)o1)N(Cc1ccccn1)c1ccc(N2CCNCC2)cc1 [listing 2 of 2 here] |  |  |  | inhibition [7]: Dose-dependent effect; inhibition [15]: > 50%; inhibition [8]: Dose-dependent effect; inhibition [16]: Dose-dependent effect; inhibition [11]: Dose-dependent effect
21 | O=C(Nc1ccc(N2CCNCC2)cc1)c1csc(-c2ccc(Cl)cc2)n1 | 9.5 | 0.9 | 0.9 | 
22 | O=C(Nc1ccc(N2CCNCC2)cc1)c1ccc(-c2ccc(C(F)(F)F)cc2)o1 | 20 | > 7.7 | > 15 | 
23 | O=C(Nc1ccc(N2CCNCC2)cc1C(F)(F)F)c1ccc(-c2ccc(Cl)cc2)o1 | > 20 | > 8 | 18 | 
24 | O=C(Nc1ccc(N2CCNCC2)c(F)c1)c1ccc(-c2ccc(Cl)cc2)o1 | 6.7 | > 3.4 | 16 | 
25 | O=C(Nc1ccc(N2CCNCC2)cc1)c1cccc(-c2ccc(Cl)cc2)n1 | 11 | 3.9 | > 10 | 
26 | O=C(Nc1ccc(C2=CCNCC2)cc1)c1ccc(-c2ccc(Cl)cc2)o1 | 2.1 | 1.3 | 6.5 | 
27 | O=C(Nc1ccc(N2CCNCC2)cc1)c1ccc(-c2ccc(Cl)cc2)s1 | 9 | 5 | 8 | 
28 | O=C(Nc1ccc(N2CCNCC2)cc1)c1ccc(-c2ccc(Cl)cc2)o1 | 5.5 | 2 | > 10 | IC50 [17]: > 30 µM; IC50 [18]: 5 µM; IC50 [19]: > 30 µM; IC50 [20]: > 30 µM; IC50 [21]: > 30 µM; IC50 [22]: > 30 µM; solubility [23]: > 20 µM; IC50 [24]: > 30 µM; IC50 [25]: 7.5 µM; IC50 [26]: > 30 µM; IC50 [27]: > 30 µM; IC50 [28]: > 30 µM; IC50 [29]: > 30 µM; IC50 [30]: > 30 µM
